Results from ChEMBL document CHEMBL3272084, “Adamantane and protoadamantanealkanamines as potential anti-Parkinson agents” (J Med Chem, 1976).
Activity calls are given as the source filed them. The rule behind the calls is not given here.

How the values were obtained:
Rattus norvegicus [1] = experiment: Antiparkinsonian activity in Wistar rat assessed as reversal of reserpine-induced catalepsy at 0.13 mmol/kg, po measured every 30 mins up to 1.5 hrs; type: functional, organism-based
[2] = Acute toxicity in po dosed albino CFW mouse assessed as mortality measured over 48 hrs; type: organism-based; conditions: albino CFW, in vivo
[3] = Acute toxicity in ip dosed albino CFW mouse assessed as mortality measured over 48 hrs; type: organism-based; conditions: albino CFW, in vivo
Mus musculus [4] = experiment: Antidepressant activity in CFW mouse assessed as reversal of reserpine-induced hypothermia by measuring temperature index at 0.13 mmol/kg, sc measured every 30 mins up to 1.5 hrs; type: functional, organism-based
Mus musculus [5] = experiment: Antiparkinsonian activity in CFW mouse assessed as reversal of reserpine-induced catalepsy at 0.13 mmol/kg, sc measured every 30 mins up to 1.5 hrs; type: functional, organism-based
Mus musculus [6] = experiment: Antiparkinsonian activity in CFW mouse assessed as reversal of reserpine-induced catalepsy at 0.20 mmol/kg, sc measured every 30 mins up to 1.5 hrs; type: functional, organism-based
Mus musculus [7] = experiment: Antidepressant activity in CFW mouse assessed as reversal of reserpine-induced hypothermia by measuring temperature index at 0.20 mmol/kg, sc measured every 30 mins up to 1.5 hrs; type: functional, organism-based
Mus musculus [8] = experiment: Antidepressant activity in CFW mouse assessed as reversal of reserpine-induced hypothermia by measuring temperature index at 0.32 mmol/kg, sc measured every 30 mins up to 1.5 hrs; type: functional, organism-based
Mus musculus [9] = experiment: Antiparkinsonian activity in CFW mouse assessed as reversal of reserpine-induced catalepsy at 0.32 mmol/kg, sc measured every 30 mins up to 1.5 hrs; type: functional, organism-based
Rattus norvegicus [10] = experiment: Antiparkinsonian activity in Wistar rat assessed as reversal of reserpine-induced catalepsy at 0.08 mmol/kg, po measured every 30 mins up to 1.5 hrs; type: functional, organism-based
Mus musculus [11] = experiment: Antiparkinsonian activity in CFW mouse assessed as reversal of reserpine-induced catalepsy at 0.15 mmol/kg, sc measured every 30 mins up to 1.5 hrs; type: functional, organism-based
Mus musculus [12] = experiment: Antidepressant activity in CFW mouse assessed as reversal of reserpine-induced hypothermia by measuring temperature index at 0.15 mmol/kg, sc measured every 30 mins up to 1.5 hrs; type: functional
Mus musculus [13] = experiment: Antiparkinsonian activity in CFW mouse assessed as reversal of reserpine-induced catalepsy at 0.11 mmol/kg, sc measured every 30 mins up to 1.5 hrs; type: functional, organism-based
Mus musculus [14] = experiment: Antidepressant activity in CFW mouse assessed as reversal of reserpine-induced hypothermia by measuring temperature index at 0.11 mmol/kg, sc measured every 30 mins up to 1.5 hrs; type: functional, organism-based
Mus musculus [15] = experiment: Antiparkinsonian activity in CFW mouse assessed as reversal of reserpine-induced catalepsy at 0.05 mmol/kg, sc measured every 30 mins up to 1.5 hrs; type: functional, organism-based
Mus musculus [16] = experiment: Antidepressant activity in CFW mouse assessed as reversal of reserpine-induced hypothermia by measuring temperature index at 0.05 mmol/kg, sc measured every 30 mins up to 1.5 hrs; type: functional, organism-based
Mus musculus [17] = experiment: Antiparkinsonian activity in CFW mouse assessed as reversal of reserpine-induced catalepsy at 0.16 mmol/kg, sc measured every 30 mins up to 1.5 hrs; type: functional, organism-based
Mus musculus [18] = experiment: Antidepressant activity in CFW mouse assessed as reversal of reserpine-induced hypothermia by measuring temperature index at 0.16 mmol/kg, sc measured every 30 mins up to 1.5 hrs; type: functional
Mus musculus [19] = experiment: Antiparkinsonian activity in CFW mouse assessed as reversal of reserpine-induced catalepsy at 0.21 mmol/kg, sc measured every 30 mins up to 1.5 hrs; type: functional, organism-based
Rattus norvegicus [20] = experiment: Antiparkinsonian activity in Wistar rat assessed as reversal of reserpine-induced catalepsy at 0.21 mmol/kg, po measured every 30 mins up to 1.5 hrs; type: functional, organism-based
Mus musculus [21] = experiment: Antidepressant activity in CFW mouse assessed as reversal of reserpine-induced hypothermia by measuring temperature index at 0.21 mmol/kg, sc measured every 30 mins up to 1.5 hrs; type: functional
Mus musculus [22] = experiment: Antidepressant activity in CFW mouse assessed as reversal of reserpine-induced hypothermia by measuring temperature index at 0.07 mmol/kg, sc measured every 30 mins up to 1.5 hrs; type: functional
Mus musculus [23] = experiment: Antiparkinsonian activity in CFW mouse assessed as reversal of reserpine-induced catalepsy at 0.07 mmol/kg, sc measured every 30 mins up to 1.5 hrs; type: functional, organism-based
In short: (§1)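 Groups of five CFW mice were given reserpine 4 mg/kg sc, and catalepsy was assessed 2.5 h later. Reversal was scored 0–5: 0 no effect, 1 marginal, 2 significant, 3 marked, 4 approaching complete, 5 complete reversal.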

Rattus norvegicus [24] = experiment: Antiparkinsonian activity in Wistar rat assessed as reversal of reserpine-induced catalepsy at 0.14 mmol/kg, po measured every 30 mins up to 1.5 hrs; type: functional, organism-based
Mus musculus [25] = experiment: Antiparkinsonian activity in CFW mouse assessed as reversal of reserpine-induced catalepsy at 0.09 mmol/kg, sc measured every 30 mins up to 1.5 hrs; type: functional, organism-based; in short: as §1
Mus musculus [26] = experiment: Antidepressant activity in CFW mouse assessed as reversal of reserpine-induced hypothermia by measuring temperature index at 0.09 mmol/kg, sc measured every 30 mins up to 1.5 hrs; type: functional
In short: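 Groups of five CFW mice received reserpine 4 mg/kg sc. After 2.5 h, rectal temperature was taken. The temperature index (TI) is the sum of the group's mean changes from its mean initial temperature at 30, 60 and 90 min. Scoring: 0 = no effect, 1 = TI 5–10, 2 = TI >10. A run was repeated if the reserpine control TI fell outside −5 to −15.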

Rattus norvegicus [27] = experiment: Antiparkinsonian activity in Wistar rat assessed as reversal of reserpine-induced catalepsy at 0.07 mmol/kg, po measured every 30 mins up to 1.5 hrs; type: functional, organism-based

CN(C)CC12CC3CC(CC(C3)C1Br)C2.Cl (stereo not given)
Activity (Rattus norvegicus [1]): Active | LD50 at 48 h [2]: 1300 µmol/kg | LD50 at 48 h [3]: 500 µmol/kg | Activity (Mus musculus [4]): inactive | Activity (Mus musculus [5]): inactive

CN(C)CC1(O)CC2CC3CC(C2)C1C3.Cl (stereo not given)
LD50 at 48 h [2]: 1600 µmol/kg | LD50 at 48 h [3]: 1200 µmol/kg | Activity (Mus musculus [6]): inactive | Activity (Mus musculus [7]): inactive

CNCC1(O)CC2CC3CC(C2)C1C3.O=C(O)/C=C\C(=O)O (stereo not given)
LD50 at 48 h [2]: 3900 µmol/kg | LD50 at 48 h [3]: 1900 µmol/kg | Activity (Mus musculus [8]): inactive | Activity (Mus musculus [9]): inactive

Br.CN1CCN(CC23CC4CC(CC(C4)C2Br)C3)CC1 (stereo not given)
LD50 at 48 h [2]: 1200 µmol/kg | LD50 at 48 h [3]: 600 µmol/kg | Activity (Mus musculus [4]): inactive | Activity (Rattus norvegicus [10]): inactive | Activity (Mus musculus [5]): inactive

CN1CCN(CC23CC4CC(CC(C4)C2O)C3)CC1.Cl (stereo not given)
Activity (Mus musculus [11]): inactive | LD50 at 48 h [2]: 1200 µmol/kg | LD50 at 48 h [3]: 900 µmol/kg | Activity (Mus musculus [12]): 5

Cl.OCCNC1CC2CC3CC(C2)C1C3 (stereo not given)
LD50 at 48 h [2]: 2600 µmol/kg | LD50 at 48 h [3]: 600 µmol/kg | Activity (Mus musculus [13]): inactive | Activity (Mus musculus [14]): inactive

O=C(O)/C=C\C(=O)O.c1ccc(CNCC2CC3CC4CC(C3)C2C4)cc1 (stereo not given)
Activity (Mus musculus [15]): inactive | Activity (Mus musculus [16]): inactive | LD50 at 48 h [2]: 500 µmol/kg | LD50 at 48 h [3]: 200 µmol/kg

Cl.Clc1ccc(CNC2CC3CC4CC(C3)C2C4)cc1 (stereo not given)
Activity (Mus musculus [17]): inactive | LD50 at 48 h [2]: 1900 µmol/kg | LD50 at 48 h [3]: 600 µmol/kg | Activity (Mus musculus [18]): 5

NC12CC3CC(CC(C3)C1)C2 [AMANTADINE]
Activity (Mus musculus [19]): inactive | Activity (Rattus norvegicus [20]): Active | Activity (Mus musculus [21]): 5

CNCC12CC3CC(CC(C3)C1c1ccccc1)C2.Cl (stereo not given)
Activity (Mus musculus [22]): 5 | Activity (Mus musculus [23]): inactive | Activity (Rattus norvegicus [24]): inactive

Cl.c1ccc(CNC2CC3CC4CC(C3)C2C4)cc1 (stereo not given)
LD50 at 48 h [2]: 700 µmol/kg | LD50 at 48 h [3]: 500 µmol/kg | Activity (Mus musculus [25]): Active | Activity (Mus musculus [26]): >10 | Activity (Rattus norvegicus [27]): Active
